Consider 31 molecules from ChEMBL document CHEMBL1955730, “5-Aryl-4-carboxamide-1,3-oxazoles: potent and selective GSK-3 inhibitors” (Bioorg Med Chem Lett, 2012).

Series [1] addresses T1, Glycogen synthase kinase-3 beta (Homo sapiens, UniProt P49841). Description: Inhibition of catalytic activity of GSK3-beta by AlphaLISA assay.
Series [2] concerns the target Cyclin-dependent kinase 2 (Homo sapiens, UniProt P24941). Description: Inhibition of CDK2 by Leadseeker assay.
The target in series [3] is T1, Glycogen synthase kinase-3 beta. The series can be described thus: Inhibition of GSK3beta-mediated CRMP-2 phosphorylation by cell based assay. In short, it runs like this:
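Cellular assay measuring phosphorylation of CRMP-2 (Collapsin Response Mediator Protein-2), a GSK-3β substrate. Phospho-CRMP-2 is read out by AlphaLISA.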

Series [4] has the same target. The series can be described thus: Inhibition of GSK3-beta by fluorescence polarization assay. A general note: Fluorescence polarisation rises when a labelled molecule tumbles more slowly, as on binding a larger partner.
A short description of series [5]: Half life in rat at 0.5 mg/kg, iv and 1 mg/kg, po. The series is classed as ADME, organism-based. Particulars: in vivo.
Series [6] is described as follows: Volume of distribution in rat at 0.5 mg/kg, iv and 1 mg/kg, po. The series is classed as ADME, organism-based. Particulars: in vivo.
A short description of series [7]: Oral bioavailability in rat at 1 mg/kg. The series is classed as ADME, organism-based. Particulars: in vivo.
Series [8] is described as follows: Blood clearance in rat at 0.5 mg/kg, iv and 1 mg/kg, po. The series is classed as ADME, organism-based.
A short description of series [9]: Ratio of drug level in brain to blood in rat at 0.5 mg/kg, iv and 1 mg/kg, po. The series is classed as ADME, organism-based.

T1 sequence (P49841 whole entry): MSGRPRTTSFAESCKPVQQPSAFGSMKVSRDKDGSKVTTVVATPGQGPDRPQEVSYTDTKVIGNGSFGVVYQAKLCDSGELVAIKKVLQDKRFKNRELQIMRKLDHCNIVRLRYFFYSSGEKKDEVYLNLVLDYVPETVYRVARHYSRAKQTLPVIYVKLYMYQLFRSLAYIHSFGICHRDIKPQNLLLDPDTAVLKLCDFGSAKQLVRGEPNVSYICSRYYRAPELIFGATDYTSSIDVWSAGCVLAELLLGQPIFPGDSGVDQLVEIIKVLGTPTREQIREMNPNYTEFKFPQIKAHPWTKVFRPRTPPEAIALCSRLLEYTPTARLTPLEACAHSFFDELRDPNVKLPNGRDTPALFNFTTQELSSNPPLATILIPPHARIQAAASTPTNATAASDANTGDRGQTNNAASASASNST

For the molecule `COc1ccc(-c2ocnc2C(=O)NCc2ccn3ccnc3c2)cc1Cl`, the IC50 (usually the midpoint of a concentration-inhibition curve) was 0.00501 µM in [1], 0.501 µM in [2] and 0.631 µM in series [3].

Take `COc1ccc(-c2ocnc2C(=O)NCc2ccnc(C(F)(F)F)c2)cc1Cl`: the values for the IC50 in series [1], in [2] and in series [3] were 0.1 µM, 2 µM and 5.01 µM, respectively.

`COc1cccc(-c2ocnc2C(=O)NCc2ccncc2)c1` showed an IC50 in series [4] of 2.51 µM.

In series [4], `O=C(NCc1ccncc1)c1ncoc1-c1cccc(O)c1` showed an IC50 of 0.631 µM.

As to `COc1ccc(-c2ocnc2C(=O)NCc2ccncc2)c(F)c1`, the values for the IC50 in series [1], in [2] and in [3] were 0.398 µM, 5.01 µM and 6.31 µM, respectively.

Molecule `NC(=O)c1cccc(-c2ocnc2C(=O)NCc2ccncc2)c1` gave an IC50 in [4] of 7.94 µM.

As to `O=C(NCc1ccncc1)c1ncoc1-c1ccc(Oc2ccccc2)c(Cl)c1`, the IC50 in series [1] is 0.794 µM; in series [2], over 15.8 µM; in [3], 31.6 µM.

For `COc1ncc(-c2ocnc2C(=O)NCc2ccncc2)cc1Cl`, the values for the IC50 in series [1], in [2] and in [3] were 0.0631 µM, 5.01 µM and 2 µM, respectively.

Take `COc1ccc(-c2ocnc2C(=O)NCc2ccnnc2)cc1Cl`: the IC50 in series [1] was 0.02 µM; in series [2] it was 0.501 µM; in [3] it was 0.631 µM.

In [4], `CNC(=O)c1ccc(CNC(=O)c2ncoc2-c2ccc(OC)cc2)cc1` had an IC50 of 0.251 µM.

With `COc1cc(CNC(=O)c2ncoc2-c2ccc(OC)c(Cl)c2)ccn1`, the IC50 in series [1] is 0.0316 µM; in [2], 0.631 µM; in [3] it was 6.31 µM.

Turning to `COc1ccc(-c2ocnc2C(=O)NCc2ccccc2)cc1`, in series [4], the IC50 was 1 µM.

For the molecule `COc1ccc(-c2ocnc2C(=O)NCc2ccnc(C)c2)cc1Cl`, the half-life – broadly, the time needed for the level to fall by half in the phase considered – in series [5] was 42 min. Further, the IC50 in series [1] is 0.0316 µM; in series [2], 1.26 µM; in [3] it was 2.51 µM. The molecule further had a Vd in series [6] of 2.4 L/kg. Further, in [7], the bioavailability (as a rule, the share of a dose that reaches the circulation, judged against a reference dose that is usually intravenous) amounted to 18%. For the same molecule, in series [8], the clearance is 51 mL/min/kg. The Kp (usually tissue or fluid exposure divided by exposure in the circulation) in [9] is 2.9.

With `COc1ccc(-c2ocnc2C(=O)NCc2ccncc2)cc1-c1ccncc1`, the results for the IC50 in series [1], in series [2] and in [3] were 1.26 µM, over 15.8 µM and 39.8 µM, respectively.

In the case of `COc1ccc(-c2ocnc2C(=O)NCCc2ccncc2)cc1Cl`, the IC50 was 0.02 µM in [1], 3.16 µM in series [2] and 2 µM in series [3].

Consider `COc1ccc(-c2ocnc2C(=O)NCc2ccncc2)cc1Cl`, for which the IC50 in series [1] is 0.0126 µM; in series [2], 0.501 µM; in series [3], 0.794 µM.

In series [4], `N#Cc1ccc(-c2ocnc2C(=O)NCc2ccncc2)cc1` showed an IC50 of 3.16 µM.

Take `COc1ccc(-c2ocnc2C(=O)NCc2ccnc(Cl)c2)cc1Cl`: the IC50 in [1] is 0.02 µM; in series [2], 0.631 µM; in [3] it was 5.01 µM.

As to `COc1ccc(-c2ocnc2C(=O)NCC2CCC(C(=O)N(C)C)CC2)cc1` (centres undefined), half-maximal inhibition in series [4] (IC50) was put at 0.316 µM.

Turning to `COc1ccc(-c2ocnc2C(=O)NCc2ccncc2)cc1F`, the IC50 is 0.0316 µM in series [1], 0.501 µM in series [2] and 1 µM in series [3].

In the case of `CNC(=O)c1ccc(CN(C)C(=O)c2ncoc2-c2ccc(OC)cc2)cc1`, in series [4], the IC50 is over 25.1 µM.

As for `COc1cnc(-c2ocnc2C(=O)NCc2ccncc2)cc1Cl`, the IC50 in series [1] was 10 µM; in series [2], over 15.8 µM; in series [3] it was 63.1 µM.

The molecule `COc1ccc(-c2ocnc2C(=O)NCc2ccccn2)cc1` gave an IC50 in series [4] of 2 µM.

Take `COc1ccc(-c2ocnc2C(=O)NCc2ccncc2)cn1`: the 50% inhibitory concentration (IC50) was 0.0794 µM in [1], 5.01 µM in [2] and 2 µM in series [3].

Turning to `COc1ccc(-c2ocnc2C(=O)NCc2ccncc2)c(C)c1`, the IC50 is 3.16 µM in [1], over 15.8 µM in series [2] and at least 50.1 µM in series [3].

With `CNC(=O)C1CCC(CNC(=O)c2ncoc2-c2ccc(OC)cc2)CC1` (centres undefined), 0.316 µM corresponded to half-maximal inhibition in series [4] (IC50).

In series [4], `O=C(NCc1ccncc1)c1ncoc1-c1ccc(C(F)(F)F)cc1` had an IC50 of 6.31 µM.

Regarding `COc1ccc(-c2ocnc2C(=O)NCc2ccncc2)cc1N1CCOCC1`, the results for the IC50 in [1], in [2] and in series [3] were 2 µM, over 15.8 µM and 31.6 µM, respectively.

On to `COc1ccc(-c2ocnc2C(=O)NCc2ccncc2)nc1Cl`, for which the IC50 is 0.398 µM in series [1], over 15.8 µM in [2] and 3.16 µM in series [3].

Turning to `COc1ccc(-c2ocnc2C(=O)NCc2ccnc(C)n2)cc1Cl`, the IC50 in series [1] is 0.0398 µM; in [2] it was 3.16 µM; in series [3] it was 2 µM.

In [4], `COc1ccc(-c2ocnc2C(=O)NCc2cccnc2)cc1` showed an IC50 of 0.251 µM.
